What is called MIC is the smallest concentration in the dilution series that meets the test's criterion for growth inhibition. As usually defined, the Cmax is the highest concentration seen after dosing. The term AUC(0-t) denotes the area under the concentration-time curve up to a stated or last time point. Higher therefore signals high exposure. In general, AUC(0-inf) refers to total exposure, with the tail of the curve extrapolated. Higher therefore signals high exposure. What is called MRT last is a mean duration of stay, worked out from the concentration-time curve. One may read the MRT inf as the average time that molecules of a dose stay in the body. As a reminder, the IC50 is the concentration that gives 50% inhibition. By half-life is commonly meant how long it takes for the measured level to halve. A lower half-life goes with rapid decline.

Two compounds from ChEMBL document CHEMBL4725282, “Discovery of a Conformationally Constrained Oxazolidinone with Improved Safety and Efficacy Profiles for the Treatment of Multidrug-Resistant Tuberculosis” (J Med Chem, 2020) can be followed below.

The nature of series [1]: Stability in CD-1 mouse liver microsome at 1 uM measured after 30 mins in absence of NADPH by LC-MS/MS analysis. As to conditions: microsomes, 0.5 h. The format is ADME. Put shortly: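 Liver microsomes (male CD-1 mouse or pooled human), 1 mg/mL protein, compound 1 µM, 37°C with shaking. Started with 1 mM NADPH or run without cofactor. Quenched with ice-cold ACN/MeOH containing internal standard. Parent quantified by LC-MS/MS; 30 min concentration normalised to time zero.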

Series [2] has as its system Mycobacterium tuberculosis. As to the kind of experiment: Antitubercular activity against Mycobacterium tuberculosis isolate 12525 incubated for 7 days by microplate alamar blue assay. The series is classed as functional. The following applies: isolate 12525, 168 h, time 7 day. The essentials: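 MIC determined by microplate alamar blue assay (MABA) following a published protocol.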
(The colour change of resazurin is a common sign of viable cells or microbes.)

Series [3] is described as follows: Cmax in Balb/c mouse at 25 mg/kg, po by LC-MS/MS analysis. The arrangement: route oral, dose 25 mg/kg. The series is classed as ADME, organism-based. As to conditions: in vivo. The essentials:
(§1)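 Female BALB/c mice (20–25 g), five per route. Oral dose 25 mg/kg in 0.5% carboxymethyl cellulose; i.v. dose 2.5 mg/kg in 10% DMSO/physiological saline. Blood sampled 5 min–72 h after p.o. and 2 min–48 h after i.v. Analyte quantified by LC/MS/MS (ESI positive, C18, isocratic methanol/water). Parameters from non-compartmental analysis.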

A short description of series [4]: AUC (0 to t) in Balb/c mouse at 25 mg/kg, po by LC-MS/MS analysis. The following applies: in vivo. Also on record: dose 25 mg/kg. The format is ADME, organism-based. Put shortly:
as §1

Series [5] in a line: AUC (0 to infinity) in Balb/c mouse at 25 mg/kg, po by LC-MS/MS analysis. The format is ADME, organism-based. Also on record: route oral, time infinity, dose 25 mg/kg. The following applies: in vivo. The essentials:
as §1

A short description of series [6]: Cmax in Balb/c mouse at 2.5 mg/kg, iv by LC-MS/MS analysis. The format is ADME, organism-based. The arrangement: route intravenous, dose 2.5 mg/kg. As to conditions: in vivo. Put shortly:
as §1

Series [7] in a line: MRT (0 to t) in Balb/c mouse at 2.5 mg/kg, iv by LC-MS/MS analysis. The format is ADME, organism-based. The following applies: in vivo. Put shortly:
as §1

A short description of series [8]: MRT (0 to infinity) in Balb/c mouse at 2.5 mg/kg, iv by LC-MS/MS analysis. The following applies: in vivo. The format is ADME, organism-based. Put shortly:
as §1

A short description of series [9]: Toxicity in CD-1 mouse assessed as increase in bone marrow micronucleus formation up to 2000 mg/kg, po administered daily via gavage for 2 days measured measured 18 to 24 hrs post last dose by microscopic analysis. The series is classed as organism-based. The following applies: in vivo, 48 h, time 2 day. The essentials:
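Male CD-1 (ICR) mice, 28.3-33.3 g, 3 per group. Oral gavage on 2 consecutive days, 24 h apart, at 100-2000 mg/kg; 500, 1000 and 2000 mg/kg analysed. Bone marrow harvested 18-24 h after last dose and scored microscopically for micronucleus frequency and PCE/total erythrocytes.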

The nature of series [10]: Mutagenicity in Salmonella typhimurium TA100 up to 1000 ug measured after 48 to 72 hrs in presence of S9 fraction by Ames test. The format is toxicity, subcellular. As to conditions: salmonella enterica subsp. enterica serovar typhimurium, dose <=1000 µg, time 48-72 hrs. The essentials:
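Mini-Ames, plate incorporation in 6-well format. Bacteria, compound (DMSO vehicle, top 1000 µg/well), and 10% S9 mix or PBS were mixed into molten agar at 45°C and poured over minimal agar, then incubated 37°C for 48-72 h. Revertants were counted manually and the background lawn inspected. A result is positive at ≥2-fold the mean vehicle revertants with a dose-related increase.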

Series [11] is described as follows: Inhibition of human CaV alpha1c/alpha2/delta/beta2a expressed in HEK293 cells measured after 60 mins by fluo-4 AM dye based fluorescence assay. As to conditions: HEK293, 1 h. The format is cell-based. Put shortly: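 HEK-293 cells stably expressing human Cav1.2 (α1c, α2/δ, β2a) plus Kir2.3, seeded 1.2×10^4/well overnight in 1% FBS medium. Loaded with fluo-4 AM (4 μM), probenecid (5 mM) and brilliant black (1 mM) in 2× dye solution, 60 min at 37 °C. Ten concentrations from 1.52 to 30000 nM, duplicate, read on FLIPR (ex 470-495, em 515-575 nm). Inhibition normalised to KCl EC80 and solvent control; IC50 fitted.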

Series [12] is described as follows: Inhibition of human Nav1.5 expressed in CHO cells at -80 mV holding potential by whole-cell patch-clamp method. The series is classed as cell-based. The essentials:
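CHO cells expressing Nav1.5, whole-cell patch clamp. Extracellular saline with 132 mM NaCl, 10 mM HEPES, pH 7.35; KCl/EGTA/MgATP pipette solution. Holding potential -80 mV, 20 ms step to -10 mV. Final compound concentrations 0.3–30 μM, diluted from DMSO stocks.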
In general terms: Patch clamp records ionic current or voltage across a cell membrane.

The target of series [13] is T1, Amine oxidase [flavin-containing] B (Homo sapiens, UniProt P27338).
T1 sequence (P27338 whole entry): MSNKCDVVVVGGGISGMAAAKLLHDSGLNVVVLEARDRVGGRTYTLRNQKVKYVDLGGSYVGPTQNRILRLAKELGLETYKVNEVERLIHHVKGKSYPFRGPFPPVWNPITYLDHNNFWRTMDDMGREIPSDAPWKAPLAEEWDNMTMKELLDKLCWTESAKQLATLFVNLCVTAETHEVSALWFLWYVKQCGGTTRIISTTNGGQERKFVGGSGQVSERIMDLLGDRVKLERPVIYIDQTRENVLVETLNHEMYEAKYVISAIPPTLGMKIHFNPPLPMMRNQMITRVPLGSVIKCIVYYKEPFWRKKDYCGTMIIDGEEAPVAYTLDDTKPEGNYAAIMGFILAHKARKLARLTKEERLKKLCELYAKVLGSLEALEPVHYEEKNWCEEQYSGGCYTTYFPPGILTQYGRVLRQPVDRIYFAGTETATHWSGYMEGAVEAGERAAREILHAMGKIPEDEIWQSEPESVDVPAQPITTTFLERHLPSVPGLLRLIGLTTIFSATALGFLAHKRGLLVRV
As to the kind of experiment: Inhibition of recombinant human MAOB expressed in baculovirus infected insect cells using kynuramine as substrate measured after 20 mins by LC-MS/MS analysis. The essentials: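 Recombinant human MAO-A or MAO-B (50 μg/mL) in 100 mM potassium phosphate pH 7.4 with 5 mM MgCl2. Kynuramine substrate at 50 μM (MAO-A) or 25 μM (MAO-B). […] 4-Hydroxyquinoline formation measured by LC-MS/MS versus vehicle; IC50 derived.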

A short description of series [14]: Half life in Beagle dog hepatocytes at 2 uM by LC-MS/MS analysis. The series is classed as ADME, cell-based, Canis lupus familiaris, Hepatocyte. Put shortly:
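Hepatocytes (male CD-1 mouse, male SD rat, male beagle dog, male cynomolgus monkey, pooled human), final 1 μM compound and 1 million cells/mL, made by mixing 2 μM compound with 2 million cells/mL. Incubated at 37 °C in a CO2 incubator; sampled at 0, 15, 30, 60, 90 and 120 min. Quenched with methanol/ACN containing 0.1% formic acid. Parent remaining measured by LC-MS/MS.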

Series [15] is described as follows: Toxicity in female Sprague-Dawley rat assessed as change in neutrophil level at 450 mg/kg/day, po administered for 4 weeks followed by 2 week recovery period (Rvb =18.5 +/- 5.3 %). The format is organism-based. As to conditions: in vivo, 672 h.

Values after ≈ are worked out from the molar mass of the structure shown. A value given as a limit tells only on which side of the number the result lay.

For `CC(=O)NC[C@@H]1OC(=O)N2c3cc(F)c(N4CC[S+]([O-])CC4)cc3OC[C@@H]12`, the Stabilty entry in series [1] is “Stable”. This compound also came in with an MIC in series [2] of 0.46 µg/mL (≈ 1.16 µM). Moreover, the Cmax was determined as 1520 ng/mL in [3] and 115 ng/mL in [6]. Further, in series [4], the AUC(0-t) came to 8750 ng·h/mL. In series [5], the AUC(0-inf) is 9020 ng·h/mL. This compound also yielded a mean residence time MRT last in series [7] of 3.52 h. This compound yielded an MRT inf in [8] of 6.22 h. The Activity result in series [9] and in [10] was “Non-Toxic” in each case. Also, the results for the IC50 in [11], in series [12] and in series [13] were over 30 µM, over 30 µM and over 100 µM, respectively.
In the case of `CC(=O)NC[C@@H]1OC(=O)N2c3cc(F)c(N4CCSCC4)cc3OC[C@@H]12`, the Stabilty result in [1] is on record as “Stable”. For the same compound, the MIC in series [2] turned out to be 0.03 µg/mL (≈ 0.0787 µM). The compound also registered a half-life at 2 µM in series [14] of 1.13 h. Besides, the Cmax in [3] came out at 3000 ng/mL; in [6], 4200 ng/mL. Also, the AUC(0-t) in series [4] is 6480 ng·h/mL. Besides, the total exposure AUC(0-inf) in [5] was 7620 ng·h/mL. Further, the mean residence time (MRT last) in [7] was 0.54 h. Further, the mean residence time MRT inf in [8] was 0.691 h. The results for the Activity entry in series [9], in [10] and in series [15] were “Non-Toxic”, “Non-Toxic” and 11.8%, respectively. The half-inhibitory concentration (IC50) was over 30 µM in series [11], over 30 µM in [12] and 3.2 µM in series [13].
